Screening data deposited in PubChem by several laboratories.
CFTR F508del cor = CFTR F508del correction in bronchial cells | activity (quench increase), % at 7.58 µM | CFBE cells, YFP halide quenching; stimulated with forskolin plus potentiator P3; % fluorescence drop versus neutral controls | 0.36% of 350,000 active | AID 720511;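 active = mean added fluorescence quench of at least 8% versus neutral control, with both replicates also reaching 8%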;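 also: cells transiently co-express mutant CFTR-F508del with the halide-sensitive YFP; corrector assay measuring rescue of mutant channel to the surface after 24 h compound exposure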
MC4R antag cAMP = antagonists of human melanocortin 4 receptor (MC4R); AID 540295; MC4R-expressing cells, MTII-stimulated cAMP, LANCE TR-FRET; P32245; 0.48% of 360,000 active; inhibition, % at 6.5 µM;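 active = inhibition above its plate's cutoff, the mean of tested wells on that plate plus 3 SD, cut at about 29% in these data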;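 also: 0% = Melanotan II alone and 100% = Melanotan II plus saturating MCL0020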
Target sequence (P32245 whole entry, looked up): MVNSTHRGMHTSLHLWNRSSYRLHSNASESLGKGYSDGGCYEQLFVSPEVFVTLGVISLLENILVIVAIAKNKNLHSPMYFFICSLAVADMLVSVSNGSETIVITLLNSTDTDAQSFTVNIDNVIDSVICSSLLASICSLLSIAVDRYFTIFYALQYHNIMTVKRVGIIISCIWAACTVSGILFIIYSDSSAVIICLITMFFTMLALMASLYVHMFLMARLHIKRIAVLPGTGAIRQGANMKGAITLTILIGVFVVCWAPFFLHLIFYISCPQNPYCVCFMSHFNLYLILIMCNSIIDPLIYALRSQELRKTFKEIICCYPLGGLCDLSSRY
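System: U2OS-MC4R stable cell line; Technique: Eu-cAMP/anti-cAMP TR-FRET, emission 671 nm; Repeats: single well per compound; Also added: Melanotan II; Dosing: one concentration, 6.5 µM nominal; Schedule: 30-min compound, 1-h challenge, 1-h detection, room temperature.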
MC4R barr agon = human MC4R agonism via beta-arrestin | activation, % at 8.9 µM | 0.98% of 360,000 active | P32245 | U2OS MC4R beta-arrestin complementation, luminescence; percent of melanotan II response, DMSO zero;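 active = activation above a per-plate cutoff, the mean activation of sample wells on that plate plus 3 SD, cut at about 8% in these data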
SMARCA2 act = activators of SMARCA2 function; 1% of 370,000 active; activation, % at 9.1 µM; AID 652017; MG213 cells, MMTV-luciferase reporter, dexamethasone, overnight; in the data active = activation above about 7.8%;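 also: 0% = vehicle wells and 100% = reference activator wells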
cAMP nonselect = nonselective cAMP signaling inhibitor, MC4R antagonist counter-screen | shares compounds with MC4R antag cAMP | parental U2OS, forskolin cAMP, LANCE TR-FRET | inhibition, % at 6.5 µM | 26% of 1,600 active | AID 602193;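 active = mean inhibition over triplicates above the low-control well mean plus 3 SD, set per campaign, cut at about 13% in these data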;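 also: signal is single emission at 671 nm which falls as cellular cAMP rises; 0% = forskolin-stimulated wells and 100% = buffer without forskolin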
MC4R cAMP antag = human MC4R cAMP antagonism confirmation; shares compounds with MC4R antag cAMP; MC4R-expressing cells, MTII-stimulated cAMP, TR-FRET; inhibition, % at 6.5 µM; 27% of 1,600 active; AID 602195; in the data active = inhibition above about 29%;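 also: 0% = agonist stimulated wells alone and 100% = agonist stimulated wells plus saturating reference antagonist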
The depositor's hits bear a star; . = not tested or not shown. Hits are enriched below; roughly 2.1% of the tested compounds scored in any of these assays.

SMILES	CFTR F508del cor	MC4R antag cAMP	MC4R barr agon	SMARCA2 act	cAMP nonselect	MC4R cAMP antag
CCCN(CC(=O)Nc1ccccc1C)CC(=O)Nc1ccc(Br)cc1F	2	29*	2	-2	0	3
C[C@@H]1CN([C@@H](C)CO)C(=O)Cc2cc(NS(=O)(=O)c3ccccc3)ccc2O[C@@H]1CN(C)CC1CC1	0	.	.	.	.	.
CCN1C(=O)C2(C(C(=O)c3cc4ccccc4o3)=C(O)C(=O)N2CCCN2CCOCC2)c2ccccc21 (configuration not stated)	3	42*	-2	-2	22*	50*
O=C1Nc2ccccc2/C1=C/c1cccnc1	.	-18	0	2	.	.
CCOC(=O)c1c(C)[nH]c(C)c1C(=O)COC(=O)/C=C/c1ccccc1[N+](=O)[O-]	-4	-23	-1	-4	.	.
CC(=O)c1c(C)oc2ccc(N(C(C)=O)S(=O)(=O)c3ccc(Cl)c([N+](=O)[O-])c3)cc12	.	-40	-6	0	.	.
O=C(NCC(c1cccs1)N1CCOCC1)c1ccc(Cl)c([N+](=O)[O-])c1 (configuration not stated)	-1	41*	-3	-1	16*	47*
O=C(NN=C1C2CC3CC1CC(Cl)(C3)C2)c1cccs1	.	8	-2	8	.	.
O=C(c1c(F)c(F)c(F)c(F)c1F)N1CCc2ccccc21	.	33*	-1	2	17*	27
COc1cccc(NC(=O)C[C@@H]2CC[C@H]3[C@H](COc4ccc(NC(C)=O)cc4C(=O)N3C)O2)c1	-1	.	.	.	.	.
CO[C@@H]1CN(C)C(=O)c2ccc(NC(=O)Nc3ccc4c(c3)OCO4)cc2OC[C@@H](C)N(C(C)=O)C[C@H]1C	1	.	.	.	.	.
COc1ccc(CC(=O)Nc2ccc(-c3cn4cccc(C)c4n3)cc2)cc1OC	.	5	1	0	.	.
C[C@H](CO)N1C[C@H](C)[C@H](CN(C)C(=O)Nc2ccccc2F)Oc2ncc(C#CCN(C)C)cc2C1=O	0	.	.	.	.	.
S=C(NCCCN1CCOCC1)Nc1ccc(-c2nc3ccccc3[nH]2)cc1	1	4	3	2	.	.
COc1ccc(CCNC(=O)C2(C)CCC(=O)N2Cc2ccc(F)cc2Cl)cc1OC (configuration not stated)	1	39*	-1	-2	1	6
C[C@H](CO)N1C[C@H](C)[C@@H](CN(C)C(=O)CN2CCOCC2)Oc2cc(/C=C/c3ccccc3)ccc2S1(=O)=O	-3	.	.	.	.	.
C[C@@H](NC(=O)C[C@H]1C[C@H]2c3cc(NC(=O)c4cccnc4)ccc3O[C@H]2[C@@H](CO)O1)c1ccccc1	2	.	.	.	.	.
NC(=O)c1ccc(SCC(=O)OCC(=O)NCC2CCCCC2)c([N+](=O)[O-])c1	-4	31*	-3	0	10	36*
COc1ccccc1CN(C)C(=O)C(NC(=O)Cc1cccc2ccccc12)C(C)C (configuration not stated)	1	36*	1	-3	-9	-1
COc1ccc(/C=C/C(=O)c2ccc([N+](=O)[O-])o2)cc1	0	30*	-3	0	8	7
Cc1cc(C)c(S(=O)(=O)NCC(=O)NCc2ccccn2)c(C)c1	-1	30*	-3	-2	0	-2
CCOC(=O)C(C)(C)N(Cc1ccc(C)cc1)S(=O)(=O)c1ccc(Cl)c([N+](=O)[O-])c1	.	31*	2	-6	20*	52*
O=C(O)CSc1nc2ccccc2nc1Cc1ccccc1F	-1	31*	-2	-2	-1	7
CCOC(=O)c1c(C)[nH]c(C)c1C(=O)COC(=O)c1cc(OC)cc(OC)c1	-1	-3	-3	0	.	.
C[C@@H]1CN([C@@H](C)CO)C(=O)c2cc(C#Cc3ccccc3F)cnc2O[C@H]1CN(C)C(=O)Cc1cccnc1	0	.	.	.	.	.
SMILES	CFTR F508del cor	MC4R antag cAMP	MC4R barr agon	SMARCA2 act	cAMP nonselect	MC4R cAMP antag
Cc1ccccc1N(CC(=O)NC1CCCCC1)C(=O)CNC(=O)c1cccs1	2	30*	2	-3	-17	-33
O=C(COC(=O)c1ccco1)NNC(=O)c1ccc(Cl)cc1	2	10	-4	-2	.	.
CC1(C)OC(=O)C(=Cc2ccc(-c3ccc(S(N)(=O)=O)cc3)o2)C(=O)O1	0	39*	-1	1	11	19
Cc1cc(C)n2nc(-c3ccccc3)cc2n1	-1	-16	4	3	.	.
CC(C)=CC(=O)N1CCC(n2nccc2NC(=O)CCc2ccccc2)CC1	1	35*	3	1	4	6
COc1ccc(OCCSc2nnc(CCNC(=O)c3ccc(Cl)c(Cl)c3)n2C)cc1	-1	23	2	-5	.	.
